Bioassay records deposited in PubChem by several laboratories.
T cruzi inh: T. cruzi replication inhibition | T. cruzi beta-gal in NIH3T3, luminescence, 90 h | inhibition, % (concentration not given with the values) | actives 1.4% (n = 300,000);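 active = mean inhibition across valid replicates above about 55%, limit read from the data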;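 also: signal also drops with host cell toxicity which is not excluded here; higher percent means less beta-gal luminescence so fewer parasites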
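compound dosing = single 50 nL compound addition per well in DMSO | material = NIH/3T3 host cells with β-galactosidase reporter T. cruzi | input = 5,000 host fibroblasts per well | timing = ≥90 h infection period, 3 h prior cell attachment | read-out basis = percent inhibition of parasite-derived β-gal signal | detection = GalScreen β-gal luminescence, detergent lysis, 60 min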
L major viab: inhibitors of Leishmania major promastigote growth; inhibition, % at 10 µM; Leishmania major promastigotes, resazurin fluorescence viability; actives 9% (n = 200,000); in the data active = inhibition above about 50%;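 also: promastigotes grown with compound for 44 hours at 28 °C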
CHOP UPR activ: activators of apoptotic arm of unfolded protein response (CHOP) | CHO-CHOP luciferase reporter, UPR activation, luminescence; percent of tunicamycin response over DMSO baseline | activation, % at 10 µM | actives 0.34% (n = 330,000);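 active = at 10 µM dose, activation of 40% or more, normalized to positive control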
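System: CHO-CHOP luciferase reporter cell line; amount: 500 cells/well; buffer or medium: F12 medium containing 10% fetal bovine serum; incubation: 6 h compound exposure at 37 °C after overnight seeding; measured by: luciferase luminescence after 10 min with Steady-Glo reagent; evaluation: % reporter activation, DMSO baseline versus tunicamycin full activation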
Dynein transport: blocks dynein driven cargo transport along microtubules. 3617.4 mouse cells, GR-EGFP nuclear translocation imaging; test concentration mostly 20 µM; stimulated with dexamethasone, 1 µM; active compounds read low. z-score, hits read low. actives 0.47% (n = 220,000). AID 1381;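 active = plate z-score of nuclear minus cytoplasmic receptor signal below a set negative limit, without overly bright fluorescence or cell loss, cut at about -3.5 in these data, passing the limit was not always enough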;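 also: z-score of nuclear minus cytoplasmic ring GR-EGFP intensity difference per well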
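Buffer or medium: tet-free, stripped-serum medium; reagent: dexamethasone at 1.0 µM final, 30 min; incubation: 48 h induction, 1 h compound, 30 min dex at 37 °C; measured by: formaldehyde fixation, Hoechst nuclear stain, 10x automated fluorescence imaging; read-out: nuclear-to-cytoplasmic GR-EGFP distribution per well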
CHOP inhibitor: inhibitors of CHOP induction in ER stress response. actives 3.8% (n = 220,000). CHO-K1 CHOP-promoter luciferase, tunicamycin-induced, 15-18 h. inhibition, % at 10 µM;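 active = compounds that reduced the stress-induced luciferase reporter signal by more than about 70% of percent inhibition, limit read from the data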
UPR XBP1 act: activators of adaptive arm of unfolded protein response (XBP1). CHO-XBP1 luciferase reporter, IRE1-XBP1 UPR activation, luminescence; percent of tunicamycin response, DMSO as zero. activation, % at 20 µM. actives 0.33% (n = 330,000). AID 463104;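 active = versus positive control, 20 µM dose yields 30% or more activation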
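Material – CHO cell line with stable XBP1 luciferase reporter · Buffer or medium – F12 plus 10% FBS · Compound – single point, 20 µM final compound, 1% DMSO · Schedule – 16-18 h cell attachment at 37 °C, then 6 h compound exposure · Signal – Steady-Glo luminescence read · Benchmarks – high control tunicamycin 10 µg/mL final, low control DMSO vehicle only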
CHOP UPR conf: apoptotic UPR (CHOP) activation, confirmed; shares compounds with CHOP UPR activ; CHO-CHOP cells, CHOP-luciferase reporter luminescence; percent of tunicamycin response, DMSO as zero; activation, % at 10 µM; actives 64% (n = 1,000); in the data active = activation above about 33%
A number is an active result; - = inactive; . = not tested or not shown. Many of the other results were omitted from the sample, so hits are more common in it than they were.

SMILES	T cruzi inh	L major viab	CHOP UPR activ	Dynein transport	CHOP inhibitor	UPR XBP1 act	CHOP UPR conf
COc1ccc(Oc2nc(-c3ccccn3)nc3ccccc23)cc1	-	.	52	-	-	-	-
Cc1ccccc1CS(=O)(=O)c1ncc(Cl)c(C(=O)Nc2ccc(F)cc2)n1	-	.	187	.	.	-	101
C=CCn1nnnc1SCC(=O)Nc1cccc(C(F)(F)F)c1	-	.	-	.	.	-	.
CC(=O)N/C(=N\c1nc(C)cc(C)n1)Nc1ccc(Cl)cc1Cl	-	.	49	.	.	-	-
COc1ccc(N2CCN(C(=O)CSc3nc4nc(C)cc(C)n4n3)CC2)cc1	.	.	-	.	.	-	.
Cc1cc(-c2nnc(CCC(=O)NCc3ccc(OC(F)(F)F)cc3)o2)no1	-	.	-	.	.	-	.
C#CCOCCOCCOCCNc1nc(N2CCN(C(=O)[C@H](CC(N)=O)n3cc(C(N)[C@@H](C)CC)nn3)CC2)nc(N2CCN(C(=O)[C@H](CCC(=O)O)n3cc([C@@H](N)CCCCN)nn3)CC2)n1 (stereo partly specified)	.	.	-	.	.	-	.
C/C(=N\NC(=O)c1ccccc1OCc1ccc(F)cc1)c1ccccn1	.	.	109	.	.	-	99
CSc1nc(-c2ccc(C)cc2)nc(C(Cl)Cl)n1	56	-	52	-	-	-	-
O=C1NC(c2ccccc2)=C(c2ccc3ccccc3n2)C(c2ccc(F)cc2)N1 (stereo unspecified)	-	-	-	-	-	-	.
Cc1ccc(S(=O)(=O)NCCC2=CCCCC2)cc1	.	.	-	.	.	-	.
COC(=O)c1ccccc1NS(=O)(=O)c1c(C)noc1C	-	.	-	.	.	-	.
OCC(O)[C@@H](O[C@H]1O[C@H](CO)[C@@H](O)[C@H](O)[C@H]1O)[C@H](O)[C@@H](O)CO (stereo partly specified)	-	.	-	.	.	-	.
CC(C)c1ccc(N(CC(=O)NCc2cccnc2)S(=O)(=O)c2ccccc2)cc1	-	.	-	.	.	-	.
Cn1c(=NC(=O)CCl)sc2ccccc21	62	84	41	-	.	-	-
Cc1cccnc1Nc1nc(-c2ccccc2)cs1	-	.	-	.	.	-	.
CS(=O)(=O)N1CCN(c2ccc(NC(=O)c3cc4ccccc4o3)cc2)CC1	-	.	-	.	.	-	.
CCSC1(SCC)N=C(N)C2(C#N)C(c3ccc(F)cc3)C12C#N (stereo unspecified)	-	-	61	-	82	-	124
COc1cc(CNc2ccc(N3CCCC3)cc2)ccc1OCc1ccccc1	.	-	.	-	-	.	.
CC(C)c1ccc(NC(=O)/C(C#N)=C/c2ccncc2)cc1	-	.	59	.	.	-	97
CCCCC(CC)CN=C(N)NC(N)=NCCCCCCN=C(N)NC(N)=NCC(CC)CCCC (stereo unspecified)	.	.	54	.	.	-	38
CN(C)N=Nc1ccc(-c2cn(Cc3ccccc3)cn2)cc1	-	.	-	.	.	-	.
COc1ccc(NCc2nnc(SCC(=O)c3ccc(OC)cc3)o2)cc1	-	-	-	-	-	-	.
O=C(NCc1cccc2ccccc12)c1cccs1	.	.	-	.	.	-	.
O=C(Cc1cccs1)N=Nc1c(O)[nH]c2ccc(Br)cc12	-	.	-	-	-	-	.
SMILES	T cruzi inh	L major viab	CHOP UPR activ	Dynein transport	CHOP inhibitor	UPR XBP1 act	CHOP UPR conf
Cc1ccccc1Nc1nnc(SCC(=O)c2c(N)n(C3CC3)c(=O)[nH]c2=O)s1	.	.	-	.	.	-	.
Cn1cc(/C=C2\SC(=O)N(c3ccccc3)C2=O)c2ccccc21	-	-	-	-	-	-	.
Cc1cccnc1Nc1nc(-c2ccccn2)cs1	-	100	451	-	-	-	471
O=Cc1[nH]c2ccccc2c1N(C(=O)CCl)c1ccc([N+](=O)[O-])cc1	-	.	55	-	-	-	-
c1ccc(Oc2nc(-c3ccccn3)nc3ccccc23)cc1	65	.	41	-	-	-	-
O=C(CN1C(=O)c2ccccc2S1(=O)=O)Nc1ccon1	-	.	-	.	.	-	.
COC(=O)C1=C(C)N(c2ccc(C)c(C)c2)/C(=C/c2ccco2)C1=O	-	61	68	-	-	-	47
CCCc1cc(=O)[nH]c(SCC(=O)c2ccc(S(=O)(=O)N3CCCC3)cc2)n1	-	-	-	-	-	-	.
Cc1cccc(Nc2nc(-c3ccccn3)cs2)n1	59	100	83	-	-	-	35
COc1ccc(NC(=O)c2nc(S(=O)(=O)Cc3cccc(C)c3)ncc2Cl)c(OC)c1	-	.	61	.	.	-	296
COc1cc(/C=C/[N+](=O)[O-])ccc1OC(=O)c1cc2ccccc2oc1=O	-	.	120	.	.	-	-
COc1ccc(S(=O)(=O)N2CCCCC2)cc1NC(=O)c1ccc(N2CCCC2=O)cc1	.	.	-	.	.	-	.
Cc1cc(NC(=O)CSc2nnc(C(F)(F)F)n2C)no1	.	.	-	.	.	-	.
Cc1cc(C)c2c(=O)[nH]c(SCC(=O)Nc3cccc(S(=O)(=O)N(C)C)c3)nc2n1	.	.	-	.	.	-	.
COc1ccc(CNC(=O)COc2ccc(C(=O)c3ccc(F)cc3)cc2)cc1	-	-	56	-	-	-	-
Oc1ccc(CN2CCN(c3ccccc3)CC2)c2cccnc12	64	100	67	-	-	-	50
O=C1CC(c2ccccc2)CC(O)=C1C=Nc1ccc(Cl)cc1 (stereo unspecified)	-	-	43	-	83	-	-
Oc1ccc(CN2CCc3ccccc3C2)c2cccnc12	57	100	104	-	-	-	102
CCN(CC(=O)NCc1cccs1)C(=O)c1ccc(-c2ccccc2F)o1	.	.	-	.	.	-	.
N#Cc1c(N)c(C(=O)c2ccccc2)n2c1CCC2	-	-	54	-	-	-	-
Nc1ncc(Br)cc1S(=O)(=O)Nc1cc(C(F)(F)F)cc(C(F)(F)F)c1	-	.	-	.	.	-	.
Cc1ccc(C(C)C)c(OCC(=O)NN=C2CCCC2)c1	-	-	-	-	-	-	.
CC(=O)Nc1cccc(C(=O)NC2CCCc3c2cnn3-c2cc(C)cc(C)c2)c1 (stereo unspecified)	-	.	-	.	.	-	.
CC(Cc1ccc(O)c(O)c1)C(C)Cc1ccc(O)c(O)c1 (stereo unspecified)	-	.	83	.	.	-	-
C[C@@H]1CN([C@H](C)CO)C(=O)c2cc(NC(=O)Nc3ccc(C(F)(F)F)cc3)ccc2O[C@H]1CN(C)Cc1ccc(Cl)c(Cl)c1	.	.	184	.	.	-	60
COc1cc(/C=N/Nc2ccc(Cl)c(C(=O)O)c2)ccc1OC(=O)c1ccco1	-	-	-	-	-	-	.
